Assays:
[1] = molecular target: T1, Tyrosine-protein kinase JAK3 (Homo sapiens, UniProt P52333); assay: Inhibition of fluorescein labeled probe binding to human recombinant JAK3 JH1 domain incubated for 1 hr by HTRF assay
T1 sequence (P52333 whole entry): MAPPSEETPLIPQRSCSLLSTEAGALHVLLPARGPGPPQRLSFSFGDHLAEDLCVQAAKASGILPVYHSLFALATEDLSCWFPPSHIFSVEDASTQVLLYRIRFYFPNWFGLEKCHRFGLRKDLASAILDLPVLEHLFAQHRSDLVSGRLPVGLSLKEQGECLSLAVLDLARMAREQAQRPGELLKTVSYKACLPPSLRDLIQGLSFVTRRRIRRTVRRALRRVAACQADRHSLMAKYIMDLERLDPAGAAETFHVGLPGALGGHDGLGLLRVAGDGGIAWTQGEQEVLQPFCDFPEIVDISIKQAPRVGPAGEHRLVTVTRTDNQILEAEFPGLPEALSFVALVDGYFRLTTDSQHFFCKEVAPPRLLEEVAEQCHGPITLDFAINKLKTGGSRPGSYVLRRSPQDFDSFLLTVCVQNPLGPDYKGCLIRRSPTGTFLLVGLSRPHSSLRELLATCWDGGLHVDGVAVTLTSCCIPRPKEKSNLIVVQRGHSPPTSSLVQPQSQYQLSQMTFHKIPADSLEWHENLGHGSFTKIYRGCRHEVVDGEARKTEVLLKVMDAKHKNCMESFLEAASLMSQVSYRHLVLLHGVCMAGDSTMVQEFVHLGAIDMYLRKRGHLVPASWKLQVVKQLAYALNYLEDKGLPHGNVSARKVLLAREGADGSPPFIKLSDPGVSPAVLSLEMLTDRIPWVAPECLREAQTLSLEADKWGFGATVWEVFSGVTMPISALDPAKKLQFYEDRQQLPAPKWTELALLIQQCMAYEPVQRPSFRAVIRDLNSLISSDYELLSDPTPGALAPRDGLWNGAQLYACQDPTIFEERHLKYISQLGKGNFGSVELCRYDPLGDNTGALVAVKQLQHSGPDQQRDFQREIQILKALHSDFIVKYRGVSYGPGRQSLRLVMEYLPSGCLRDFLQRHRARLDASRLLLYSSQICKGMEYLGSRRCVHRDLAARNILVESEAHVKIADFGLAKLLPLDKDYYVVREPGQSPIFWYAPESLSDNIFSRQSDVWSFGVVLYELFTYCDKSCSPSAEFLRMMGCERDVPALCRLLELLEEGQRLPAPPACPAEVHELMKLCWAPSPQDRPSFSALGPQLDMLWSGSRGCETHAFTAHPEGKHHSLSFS
Method in brief: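 HTRF competition binding assay: displacement of a fluorescent probe from human recombinant JAK3 JH1 domain. IC50 for 50% inhibition of HTRF signal derived by nonlinear regression.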

JAK3/JAK1 = JAK3/JAK1 (Homo sapiens, UniProt P23458+P52333); assay: Inhibition of JAK1/JAK3 in human PBMC assessed as decrease in IL2-induced STAT5 phosphorylation in CD3+ T cells preincubated for 1 hr followed by stimulation with IL2 for 15 mins by flow cytometry; assay type: cell-based
Method in brief: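 Human cytokine signalling assay: IL-2 stimulation (JAK1/JAK3), with STAT5 phosphorylation in CD3⁺ T-cells measured as the end point. Read as IC50; mean of at least three separate experiments.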

[2] = molecular target: Tyrosine-protein kinase JAK2 (Homo sapiens, UniProt O60674); assay: Inhibition of JAK2 in GM-CSF-stimulated human TF-1 cells; assay type: cell-based
Sequence of Tyrosine-protein kinase JAK2 (O60674 whole entry): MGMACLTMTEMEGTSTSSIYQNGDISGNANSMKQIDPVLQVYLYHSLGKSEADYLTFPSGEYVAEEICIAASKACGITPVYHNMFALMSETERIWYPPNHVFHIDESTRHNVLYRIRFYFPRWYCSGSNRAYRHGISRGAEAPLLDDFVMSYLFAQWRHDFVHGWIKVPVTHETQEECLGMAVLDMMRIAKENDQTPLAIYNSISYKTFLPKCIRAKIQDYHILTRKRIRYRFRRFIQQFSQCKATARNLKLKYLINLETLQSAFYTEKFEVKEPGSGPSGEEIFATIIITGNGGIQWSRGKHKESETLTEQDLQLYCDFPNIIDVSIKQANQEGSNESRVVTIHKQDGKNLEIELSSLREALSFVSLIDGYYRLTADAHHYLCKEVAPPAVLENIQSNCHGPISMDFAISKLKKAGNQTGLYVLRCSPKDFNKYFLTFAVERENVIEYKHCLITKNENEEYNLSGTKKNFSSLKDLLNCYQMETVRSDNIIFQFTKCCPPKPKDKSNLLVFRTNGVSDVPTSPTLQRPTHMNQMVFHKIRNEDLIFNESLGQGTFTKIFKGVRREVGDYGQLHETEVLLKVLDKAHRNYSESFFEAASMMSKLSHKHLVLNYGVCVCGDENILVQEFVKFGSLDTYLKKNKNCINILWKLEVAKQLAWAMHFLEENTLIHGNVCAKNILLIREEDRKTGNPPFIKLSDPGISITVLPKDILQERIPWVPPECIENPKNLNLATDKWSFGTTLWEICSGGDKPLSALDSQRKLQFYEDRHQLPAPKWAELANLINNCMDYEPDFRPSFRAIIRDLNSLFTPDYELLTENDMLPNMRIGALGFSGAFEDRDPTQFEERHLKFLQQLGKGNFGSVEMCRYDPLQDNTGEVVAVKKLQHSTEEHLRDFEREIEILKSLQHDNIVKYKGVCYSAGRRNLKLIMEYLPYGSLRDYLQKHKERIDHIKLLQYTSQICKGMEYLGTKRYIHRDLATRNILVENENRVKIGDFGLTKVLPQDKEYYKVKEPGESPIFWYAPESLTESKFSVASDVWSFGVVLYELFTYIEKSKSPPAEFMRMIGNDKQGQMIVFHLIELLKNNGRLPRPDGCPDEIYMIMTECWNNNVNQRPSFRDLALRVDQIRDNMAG

Sequence of JAK3/JAK1 (P23458 whole entry, one chain of several): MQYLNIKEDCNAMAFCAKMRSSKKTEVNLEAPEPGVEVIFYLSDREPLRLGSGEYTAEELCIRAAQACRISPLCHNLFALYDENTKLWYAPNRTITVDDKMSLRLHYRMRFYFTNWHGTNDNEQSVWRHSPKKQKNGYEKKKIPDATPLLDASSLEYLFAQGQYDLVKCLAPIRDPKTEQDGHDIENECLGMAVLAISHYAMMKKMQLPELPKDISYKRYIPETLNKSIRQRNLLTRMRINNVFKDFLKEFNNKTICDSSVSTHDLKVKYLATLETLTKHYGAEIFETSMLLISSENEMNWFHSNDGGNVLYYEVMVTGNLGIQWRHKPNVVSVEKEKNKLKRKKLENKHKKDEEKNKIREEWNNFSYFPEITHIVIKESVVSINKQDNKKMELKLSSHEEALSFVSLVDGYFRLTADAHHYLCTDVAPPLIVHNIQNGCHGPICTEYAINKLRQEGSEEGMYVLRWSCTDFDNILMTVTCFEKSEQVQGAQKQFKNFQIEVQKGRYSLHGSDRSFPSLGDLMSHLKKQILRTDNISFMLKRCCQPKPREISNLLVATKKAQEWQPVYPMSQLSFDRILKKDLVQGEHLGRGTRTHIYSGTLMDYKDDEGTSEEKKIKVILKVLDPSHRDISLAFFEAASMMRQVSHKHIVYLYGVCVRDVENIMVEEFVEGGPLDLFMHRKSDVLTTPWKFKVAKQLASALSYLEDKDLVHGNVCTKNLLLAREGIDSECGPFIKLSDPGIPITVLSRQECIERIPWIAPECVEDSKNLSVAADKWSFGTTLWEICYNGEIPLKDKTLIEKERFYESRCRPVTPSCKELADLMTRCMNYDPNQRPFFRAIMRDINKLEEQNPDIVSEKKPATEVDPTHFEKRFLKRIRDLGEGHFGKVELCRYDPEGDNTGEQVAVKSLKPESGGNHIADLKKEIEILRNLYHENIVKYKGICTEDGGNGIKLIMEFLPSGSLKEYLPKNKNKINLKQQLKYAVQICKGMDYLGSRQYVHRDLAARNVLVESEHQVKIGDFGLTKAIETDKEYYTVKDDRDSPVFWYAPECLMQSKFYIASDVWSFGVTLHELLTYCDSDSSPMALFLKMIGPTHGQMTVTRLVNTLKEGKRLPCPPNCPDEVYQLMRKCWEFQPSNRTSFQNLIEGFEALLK

## [2H]C([2H])([2H])NC(=O)c1nnc(Nc2ccccn2)cc1Nc1ccccc1S(C)(=O)=O
[1]
  IC50: > 10 µM
JAK3/JAK1
  IC50: 5.7 µM
[2]
  IC50: 2.7 µM

Source: ChEMBL document CHEMBL4376812 (J Med Chem, 2019)
